Each structure is given as a SMILES string.

The target of this assay is T1, Adenosine receptor A1 (Rattus norvegicus, UniProt P25099).
T1 sequence (P25099 whole entry): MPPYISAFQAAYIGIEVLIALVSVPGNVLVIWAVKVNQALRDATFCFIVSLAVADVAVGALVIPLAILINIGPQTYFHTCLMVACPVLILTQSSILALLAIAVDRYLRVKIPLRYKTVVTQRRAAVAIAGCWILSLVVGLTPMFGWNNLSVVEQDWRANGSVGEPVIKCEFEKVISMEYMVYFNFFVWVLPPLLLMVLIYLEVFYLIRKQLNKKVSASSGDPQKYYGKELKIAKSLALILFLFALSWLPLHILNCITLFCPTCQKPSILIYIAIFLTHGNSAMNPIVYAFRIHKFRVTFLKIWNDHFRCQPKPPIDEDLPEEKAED
Description: GTP-induced shift at rat Adenosine A1 receptor (A1AR). A digest of the protocol: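 GTP shift taken from these two Ki values. Done only for compounds giving >50% radioligand displacement at 10⁻⁶ M. At least three independent experiments in duplicate.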
For the compound `Cn1cnc2c(NC3CCCC3)ncnc21`, the GTP shift came out at 0.94.
For `C[C@H]1O[C@@H](n2cnc3c(NC4CCCC4)ncnc32)[C@H](O)[C@H]1NC(=O)CCCc1cccs1` [N-[5-(6-Cyclopentylamino-purin-9-yl)-4-hydroxy-2-methyl-tetrahydro-furan-3-yl]-4-thiophen-2-yl-butyramide], the GTP shift turned out to be 0.7.
With `C[C@H]1O[C@@H](n2cnc3c(NC4CCCC4)ncnc32)[C@H](O)[C@H]1O` [2-(6-Cyclopentylamino-purin-9-yl)-5-methyl-tetrahydro-furan-3,4-diol] the figure was 6.4.
In the case of `O=C(N[C@@H]1[C@@H](O)[C@H](n2cnc3c(NC4CCCC4)ncnc32)O[C@@H]1CO)c1ccc(F)c(Cl)c1` [3-Chloro-N-[5-(6-cyclopentylamino-purin-9-yl)-4-hydroxy-2-hydroxymethyl-tetrahydro-furan-3-yl]-4-fluoro-benzamide], the GTP shift was determined as 0.7.
With `C[C@H]1O[C@@H](n2cnc3c(NC4CCCC4)ncnc32)[C@H](O)[C@H]1NC(=O)C1(c2ccccc2)CCCC1` [1-Phenyl-cyclopentanecarboxylic acid [5-(6-cyclopentylamino-purin-9-yl)-4-hydroxy-2-methyl-tetrahydro-furan-3-yl]-amide] the figure was 0.84.
With `C[C@H]1O[C@@H](n2cnc3c(NC4CCCC4)ncnc32)[C@H](O)[C@H]1NC(=O)C1CCCC[C@H]1C(=O)c1cccs1` (some centres undefined) [2-(Thiophene-2-carbonyl)-cyclohexanecarboxylic acid [5-(6-cyclopentylamino-purin-9-yl)-4-hydroxy-2-methyl-tetrahydro-furan-3-yl]-amide] the figure was 0.72; with `O=C(CCCc1cccs1)N[C@@H]1[C@@H](O)[C@H](n2cnc3c(NC4CCCC4)ncnc32)O[C@@H]1CO` [N-[5-(6-Cyclopentylamino-purin-9-yl)-4-hydroxy-2-hydroxymethyl-tetrahydro-furan-3-yl]-4-thiophen-2-yl-butyramide], 0.69.
With `Cc1ccc(C(=O)N[C@@H]2[C@@H](O)[C@H](n3cnc4c(NC5CCCC5)ncnc43)O[C@@H]2CO)cc1C` [N-[5-(6-Cyclopentylamino-purin-9-yl)-4-hydroxy-2-hydroxymethyl-tetrahydro-furan-3-yl]-3,4-dimethyl-benzamide] the figure was 0.73.
As for `C[C@H]1O[C@@H](n2cnc3c(NC4CCCC4)ncnc32)[C@H](O)[C@H]1NC(=O)C1(c2ccccc2)CCCCC1` [1-Phenyl-cyclohexanecarboxylic acid [5-(6-cyclopentylamino-purin-9-yl)-4-hydroxy-2-methyl-tetrahydro-furan-3-yl]-amide], the GTP shift came to 0.74.

These data come from BindingDB's records for doi:10.1021/jm0110439 (Ghent University, 2002).
